According to ChEMBL document CHEMBL1144528, “Synthesis of 8-thiabicyclo[3.2.1]octanes and their binding affinity for the dopamine and serotonin transporters” (Bioorg Med Chem, 2007):

Tests used:
Transporter = Transporter (Macaca mulatta, UniProt Q7JHP9); assay: Displacement of [3H]WIN-35428 from DAT in rhesus monkey caudate-putamen; format: tissue-based
Procedure, shortened: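 Rhesus or cynomolgus caudate-putamen membranes (4 mg original wet weight/mL) in 50 mM Tris·HCl pH 7.4, 100 mM NaCl. Incubated 2 h at 0-4 °C with 0.3 nM [3H]WIN35,428 and a range of drug concentrations. Filtered on 0.1% BSA-soaked glass fibre filters and scintillation counted. Nonspecific binding defined with 30 μM (-)-cocaine. IC50 is the mean of ≥2 experiments in different brains, each in triplicate.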

[1] = target: Sodium-dependent serotonin transporter (Macaca mulatta, UniProt Q9MYX0); assay: Displacement of [3H]citalopram from SERT in rhesus monkey caudate-putamen; format: tissue-based
Sodium-dependent serotonin transporter, sequence (Q9MYX0 whole entry): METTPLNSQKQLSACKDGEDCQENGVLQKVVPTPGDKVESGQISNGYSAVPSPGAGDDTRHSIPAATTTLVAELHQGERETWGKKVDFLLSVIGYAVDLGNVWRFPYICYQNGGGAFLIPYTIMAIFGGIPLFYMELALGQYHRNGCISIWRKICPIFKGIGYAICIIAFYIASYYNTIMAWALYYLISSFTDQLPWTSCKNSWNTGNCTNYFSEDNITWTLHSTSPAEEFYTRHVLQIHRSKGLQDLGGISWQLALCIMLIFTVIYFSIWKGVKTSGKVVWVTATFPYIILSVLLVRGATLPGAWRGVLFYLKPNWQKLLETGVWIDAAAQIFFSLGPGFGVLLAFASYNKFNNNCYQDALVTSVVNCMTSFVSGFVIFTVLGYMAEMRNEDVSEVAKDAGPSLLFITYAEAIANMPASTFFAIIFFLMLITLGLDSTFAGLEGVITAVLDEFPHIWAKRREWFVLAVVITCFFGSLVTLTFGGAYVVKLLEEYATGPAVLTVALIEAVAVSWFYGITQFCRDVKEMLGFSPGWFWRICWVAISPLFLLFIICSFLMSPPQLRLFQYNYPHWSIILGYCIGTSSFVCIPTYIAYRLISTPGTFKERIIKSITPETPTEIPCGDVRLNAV
Procedure, shortened: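 Caudate-putamen membranes from rhesus or cynomolgus monkey (4 mg original wet weight/mL) in 50 mM Tris·HCl pH 7.4 with 100 mM NaCl. Incubated with 1 nM [3H]citalopram and a range of test drug concentrations for 2 h at 0-4 °C. Filtered over glass fibre filters pre-soaked in 0.1% polyethyleneimine, then scintillation counted. IC50 is the mean of ≥2 independent experiments in different brains, each in triplicate.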

Macaca mulatta = species: Macaca mulatta; assay: Selectivity for rhesus monkey DAT over rhesus monkey SERT
Procedure, shortened: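 Ratio of SERT IC50 ([3H]citalopram binding) to DAT IC50 ([3H]WIN35,428 binding), both measured in monkey caudate-putamen membranes.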

Transporter, sequence (Q7JHP9 whole entry): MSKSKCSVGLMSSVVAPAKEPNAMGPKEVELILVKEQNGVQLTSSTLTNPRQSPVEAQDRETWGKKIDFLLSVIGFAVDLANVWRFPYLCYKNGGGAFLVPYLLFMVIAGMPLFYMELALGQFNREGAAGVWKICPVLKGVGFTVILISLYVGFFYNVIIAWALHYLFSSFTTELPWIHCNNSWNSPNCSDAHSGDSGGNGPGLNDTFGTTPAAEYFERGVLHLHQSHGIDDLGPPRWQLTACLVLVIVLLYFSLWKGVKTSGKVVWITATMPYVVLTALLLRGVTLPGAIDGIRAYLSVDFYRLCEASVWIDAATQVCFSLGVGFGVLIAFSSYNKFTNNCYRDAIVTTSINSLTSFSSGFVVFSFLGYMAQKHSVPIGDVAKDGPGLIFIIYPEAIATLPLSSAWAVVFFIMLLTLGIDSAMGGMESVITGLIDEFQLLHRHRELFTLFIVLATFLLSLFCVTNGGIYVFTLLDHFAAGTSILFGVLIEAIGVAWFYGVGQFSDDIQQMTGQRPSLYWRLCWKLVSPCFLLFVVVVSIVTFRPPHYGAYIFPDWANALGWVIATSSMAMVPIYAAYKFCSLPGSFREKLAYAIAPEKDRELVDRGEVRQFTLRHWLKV

| Compound | IC50 (Transporter) | IC50 [1] | Ratio IC50 (Macaca mulatta) |
| --- | --- | --- | --- |
| COC(=O)C1=C(c2ccc(Cl)c(Cl)c2)CC2CC[C@H]1N2C | 1.2 nM | 867 nM | 723 |
| COC(=O)C1=C(c2ccc(F)c(F)c2)CC2CCC1S2 (stereo not drawn) | 75 nM | > 10000 nM | > 133 |
| COC(=O)[C@@H]1C2CCC(C[C@@H]1c1ccc(Cl)c(F)c1)S2 (stereo partly drawn) | 6 nM | 17 nM | 3 |
| COC(=O)C1=C(c2ccc(F)c(Cl)c2)CC2CCC1S2 (stereo not drawn) | 7.6 nM | > 6000 nM | > 789 |
| COC(=O)[C@@H]1C2CCC(C[C@H]1c1ccc(Br)cc1)[S+]2[O-] (stereo partly drawn) | 14 nM | > 24000 nM | > 1710 |
| COC(=O)[C@@H]1C2CCC(C[C@@H]1c1ccc(Cl)cc1)S2 (stereo partly drawn) | 9.6 nM | 33 nM | 3.4 |
| COC(=O)[C@@H]1[C@@H]2[C@H](O)CC(C[C@H]1c1ccc(Cl)c(Cl)c1)N2C | 482 nM | 5300 nM | 11 |
| COC(=O)[C@@H]1C2CCC(C[C@H]1c1ccc(Cl)c(F)c1)S2 (stereo partly drawn) | 7 nM | 702 nM | 100 |
| COC(=O)[C@@H]1C2CCC(C[C@@H]1c1ccc(Cl)c(Cl)c1)[S+]2[O-] (stereo partly drawn) | 5.3 nM | 120 nM | 23 |
| COC(=O)[C@@H]1[C@@H]2[C@H](O)CC(C[C@@H]1c1ccc(Cl)c(Cl)c1)N2C | 2690 nM | 139 nM | 0.05 |
| COC(=O)[C@@H]1[C@@H]2CCC(C[C@H]1c1ccc(Cl)c(Cl)c1)O2 | 56 nM | 2860 nM | 51 |
| COC(=O)[C@@H]1C2CCC(C[C@H]1c1ccc(Br)cc1)S2 (stereo partly drawn) | 6 nM | 342 nM | 57 |
| COC(=O)[C@@H]1C2CCC(C[C@H]1c1ccc(Cl)cc1)S2 (stereo partly drawn) | 11 nM | 1000 nM | > 91 |
| COC(=O)[C@H]1[C@@H](c2ccc(Cl)c(Cl)c2)CC2CC[C@H]1S2 | 2 nM | 3 nM | 1.5 |
| COC(=O)[C@@H]1C2CCC(C[C@@H]1c1ccc(Cl)c(Cl)c1)O2 (stereo partly drawn) | 3.3 nM | 6.5 nM | 2 |
| COC(=O)[C@@H]1C2CCC(C[C@@H]1c1ccc(I)cc1)S2 (stereo partly drawn) | 14 nM | 10 nM | 0.7 |
| COC(=O)[C@@H]1C2CCC(C[C@@H]1c1ccc(F)c(F)c1)S2 (stereo partly drawn) | 32 nM | 235 nM | 7 |
| COC(=O)C1=C(c2ccccc2)CC2CCC1S2 (stereo not drawn) | 910 nM | > 10000 nM | > 11 |
| COC(=O)[C@H]1[C@@H](c2ccc(Cl)c(Cl)c2)CC2CC[C@H]1N2C | 1.1 nM | 2.5 nM | 2.2 |
| COC(=O)C1=C(c2ccc(I)cc2)CC2CCC1S2 (stereo not drawn) | 6.7 nM | > 8000 nM | > 1300 |
| COC(=O)C1=C(c2ccc(Cl)c(Cl)c2)CC2CCC1S2 (stereo not drawn) | 4.5 nM | > 3000 nM | > 800 |
| COC(=O)[C@@H]1C2CCC(C[C@H]1c1ccc(F)cc1)S2 (stereo partly drawn) | 59 nM | > 11000 nM | > 186 |

| Compound | IC50 (Transporter) | IC50 [1] | Ratio IC50 (Macaca mulatta) |
| --- | --- | --- | --- |
| COC(=O)C1=C(c2ccc(Cl)c(Cl)c2)CC2CCC1O2 (stereo not drawn) | 10 nM | 6000 nM | 600 |
| COC(=O)[C@@H]1[C@H]2[C@H](O)CC(C[C@H]1c1ccc(Cl)c(Cl)c1)N2C | 0.76 nM | 1220 nM | 1610 |
| COC(=O)[C@@H]1C2CCC(C[C@H]1c1ccc(F)c(F)c1)[S+]2[O-] (stereo partly drawn) | 89 nM | > 69000 nM | > 775 |
| COC(=O)[C@@H]1C2CCC(C[C@H]1c1ccc(I)cc1)S2 (stereo partly drawn) | 9 nM | 70 nM | 8 |
| COC(=O)[C@@H]1[C@H]2CCC(C[C@H]1c1ccc(Cl)c(Cl)c1)N2C | 0.4 nM | 27 nM | 68 |
| COC(=O)C1=C(c2ccc(Cl)c(Cl)c2)CC2CC[C@@H]1S2 | 5 nM | 4000 nM | 800 |
| COC(=O)C1=C(c2ccc(Cl)cc2)CC2CCC1S2 (stereo not drawn) | 13 nM | > 10000 nM | > 770 |
| COC(=O)[C@@H]1C2CCC(C[C@@H]1c1ccc(Cl)c(Cl)c1)S2 (stereo partly drawn) | 5.7 nM | 8 nM | 1.5 |
| COC(=O)C1=C(c2ccc(Br)cc2)CC2CCC1S2 (stereo not drawn) | 9.1 nM | > 25000 nM | > 2750 |
| COC(=O)[C@@H]1C2CCC(C[C@H]1c1ccc(F)c(Cl)c1)S2 (stereo partly drawn) | 7.1 nM | 480 nM | 68 |
| COC(=O)[C@@H]1C2CCC(C[C@H]1c1ccc(Cl)c(Cl)c1)O2 (stereo partly drawn) | 3.1 nM | 64.5 nM | 21 |
| COC(=O)[C@@H]1C2CCC(C[C@H]1c1ccc(Cl)c(F)c1)[S+]2[O-] (stereo partly drawn) | 17 nM | > 14000 nM | > 824 |
| COC(=O)[C@@H]1C2CCC(C2)C[C@H]1c1ccc(Cl)c(Cl)c1 (stereo partly drawn) | 13 nM | 166 nM | 13 |
| COC(=O)C1=C(c2ccc(Cl)c(Cl)c2)CC2CCC1C2 (stereo not drawn) | 7.1 nM | 5160 nM | 727 |
| COC(=O)C1=C(c2ccccc2)CC2CCC1[S+]2[O-] (stereo not drawn) | 6000 nM | > 10000 nM | > 1.6 |
| COC(=O)C1=C(c2ccc(Cl)c(Cl)c2)CC2C[C@@H](O)[C@H]1N2C | 7.4 nM | 5370 nM | – |
| COC(=O)[C@@H]1C2CCC(C[C@H]1c1ccc(Cl)c(Cl)c1)S2 (stereo partly drawn) | 6.9 nM | 99 nM | 14 |
| COC(=O)[C@@H]1C2CCC(C[C@@H]1c1ccccc1)S2 (stereo partly drawn) | 117 nM | > 3000 nM | > 29 |
| COC(=O)C1=C(c2ccc(Cl)c(Cl)c2)CC2CC[C@@H]1N2C | 490 nM | 1900 nM | 4 |
| COC(=O)C1=C(c2ccc(Cl)c(Cl)c2)CC2CC[C@@H]1O2 | 58 nM | 46700 nM | 805 |
| COC(=O)[C@@H]1C2CCC(C[C@@H]1c1ccc3ccccc3c1)S2 (stereo partly drawn) | 16 nM | 13 nM | 0.8 |
| COC(=O)[C@@H]1[C@@H]2CCC(C[C@@H]1c1ccc(Cl)c(Cl)c1)O2 | 47 nM | 58 nM | 1.2 |

| Compound | IC50 (Transporter) | IC50 [1] | Ratio IC50 (Macaca mulatta) |
| --- | --- | --- | --- |
| COC(=O)C1=C(c2ccc(Cl)c(F)c2)CC2CCC1S2 (stereo not drawn) | 10 nM | > 50000 nM | > 5000 |
| COC(=O)[C@@H]1[C@@H]2CCC(C[C@@H]1c1ccc(Cl)c(Cl)c1)S2 | 22 nM | 90 nM | 4 |
| COC(=O)[C@@H]1C2CCC(C2)C[C@@H]1c1ccc(Cl)c(Cl)c1 (stereo partly drawn) | 9.6 nM | 33 nM | 3.4 |
| COC(=O)[C@@H]1[C@H]2CCC(C[C@H]1c1ccc(Cl)c(Cl)c1)O2 | 2.3 nM | 31 nM | 13 |
| COC(=O)[C@@H]1C2CCC(C[C@@H]1c1ccc(F)c(Cl)c1)S2 (stereo partly drawn) | 6.7 nM | 370 nM | 55 |
| COC(=O)C1=C(c2ccc(Cl)c(Cl)c2)CC2CC[C@H]1S2 | 2.5 nM | 2600 nM | 1040 |
| COC(=O)[C@H]1[C@@H](c2ccc(Cl)c(Cl)c2)CC2CC[C@H]1O2 | 3.3 nM | 4.7 nM | 1.4 |
| COC(=O)[C@@H]1C2CCC(C[C@H]1c1ccccc1)[S+]2[O-] (stereo partly drawn) | 1000 nM | 100000 nM | 100 |
| COC(=O)[C@@H]1C2CCC(C[C@H]1c1ccc(F)c(F)c1)S2 (stereo partly drawn) | 11.3 nM | 1000 nM | 88 |
| COC(=O)C1=C(c2ccc(Cl)c(Cl)c2)CC2C[C@@H](O)[C@@H]1N2C | 265 nM | 1590 nM | – |
| COC(=O)[C@@H]1C2CCC(C[C@H]1c1ccc3ccccc3c1)S2 (stereo partly drawn) | 8 nM | 36 nM | 4.5 |
| COC(=O)C1=C(c2ccc(Cl)c(Cl)c2)CC2CC[C@H]1O2 | 4.6 nM | 2120 nM | 460 |
| COC(=O)[C@@H]1C2CCC(C[C@@H]1c1ccc(Br)cc1)S2 (stereo partly drawn) | 6 nM | 14 nM | 2.3 |
| COC(=O)[C@@H]1C2CCC(C[C@H]1c1ccccc1)S2 (stereo partly drawn) | 140 nM | > 8000 nM | > 57 |
| COC(=O)[C@@H]1C2CCC(C[C@H]1c1ccc(F)c(Cl)c1)[S+]2[O-] (stereo partly drawn) | 23 nM | > 31000 nM | > 1350 |
| COC(=O)[C@@H]1[C@@H]2CCC(C[C@H]1c1ccc(Cl)c(Cl)c1)S2 | 10 nM | 139 nM | 14 |
| COC(=O)[C@@H]1C2CCC(C[C@H]1c1ccc(Cl)c(Cl)c1)[S+]2[O-] (stereo partly drawn) | 7.8 nM | > 3000 nM | > 346 |
| COC(=O)[C@@H]1C2CCC(C[C@@H]1c1ccc(F)cc1)S2 (stereo partly drawn) | 38 nM | 494 nM | 13 |
| COC(=O)[C@@H]1C2CCC(C[C@@H]1c1ccc(Cl)c(F)c1)[S+]2[O-] (stereo partly drawn) | 14 nM | > 4000 nM | > 286 |
| COC(=O)C1=C(c2ccc3ccccc3c2)CC2CCC1S2 (stereo not drawn) | 8 nM | > 1000 nM | > 163 |
| COC(=O)[C@@H]1[C@H]2[C@H](O)CC(C[C@@H]1c1ccc(Cl)c(Cl)c1)N2C | 0.3 nM | 15 nM | 50 |
